Data on eleven compounds can be found in ChEMBL document CHEMBL5523688, “Selective targeting of human TET1 by cyclic peptide inhibitors: Insights from biochemical profiling” (Bioorg Med Chem, 2024).

In assay [1] the target is Methylcytosine dioxygenase TET1 (Homo sapiens, UniProt Q8NFU7). The experiment in a line: Inhibition of N-terminal 3xFlag-tagged recombinant human TET1 catalytic domain (E1418 to V2136 residues) expressed in baculovirus infected Sf9 cells using 5-methylcytosine as substrate preincubated for 10 mins followed by substrate and DNA-cofactor addition measured after 30 mins by Alphascreen assay. The conditions noted are these: read-out: pIC50 (converted). Summed up:
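TET1 catalytic domain (E1418–V2136, Sf9 baculovirus) at 2 nM was preincubated 10 min with inhibitor (1% DMSO) in HEPES 50 mM pH 7.3, 150 mM NaCl, 0.1% BSA, 0.01% Tween-20. Reaction was started with ascorbate 200 µM, Fe(II) 20 µM, 2OG 20 µM and 5mC ssDNA 10 nM, run 30 min, then EDTA-quenched. Anti-5hmC antibody with AlphaScreen beads, 45–60 min, luminescence read. Three independent replicates.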

The target in assay [2] is T1, Methylcytosine dioxygenase TET2 (Homo sapiens, UniProt Q6N021). The experiment in a line: Inhibition of N-terminal His-tagged recombinant human TET2 catalytic domain LCIdel mutant (D1129 to G1936 residues with Y1481 to N1843 replaced by 3 x GGGGS linker) expressed in Escherichia coli BL21 (DE3) using 5-methylcytosine as substrate preincubated for 10 mins followed by substrate and DNA-cofactor addition measured after 10 mins by Alphascreen assay. For orientation: In Alpha technology, singlet oxygen from a donor bead excites a nearby acceptor bead.

Assay [3] has as its target T1, Methylcytosine dioxygenase TET2. Briefly: Inhibition of N-terminal His-tagged recombinant human TET2 catalytic domain LCIdel mutant (D1129 to G1936 residues with Y1481 to N1843 replaced by 3 x GGGGS linker) expressed in Escherichia coli BL21 (DE3) using 5-methylcytosine as substrate preincubated for 10 mins followed by substrate and DNA-cofactor addition measured after 12 mins by SPE-MS analysis.

For assay [4], the target named is Methylcytosine dioxygenase TET3 (Homo sapiens, UniProt O43151). Briefly: Inhibition of recombinant human TET3 catalytic domain (E824 to I1795 residues) expressed in baculovirus infected Sf9 cells using 5-methylcytosine as substrate preincubated for 10 mins followed by substrate and DNA-cofactor addition measured after 10 mins by Alphascreen assay. The note with it: read-out: pIC50 (converted).

In assay [5] the target is Methylcytosine dioxygenase TET1 (Mus musculus, UniProt Q3URK3). Briefly: Inhibition of recombinant mouse TET1 catalytic domain (E1367 to V2039 residues) expressed in baculovirus expression system using 5-methylcytosine as substrate preincubated for 10 mins followed by substrate and DNA-cofactor addition measured after 9 mins by Alphascreen assay. Summed up: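 Murine Tet1 catalytic domain (E1367–V2039, High Five baculovirus) at 2 nM was preincubated 10 min with inhibitor (1% DMSO) in HEPES 50 mM pH 7.3, NaCl 150 mM, BSA 0.1%, Tween-20 0.01%. Ascorbate 200 µM, Fe(II) 20 µM, 2OG 20 µM and 5mC ssDNA 10 nM were added; reaction ran 9 min, then EDTA-quenched. AlphaScreen anti-5hmC detection by luminescence.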

For assay [6], the system named is Methylcytosine dioxygenase TET2 (Homo sapiens), Q6N021 [UNDEFINED MUTATION]. The conditions noted are these: time 20.0 min.

Sequence of Methylcytosine dioxygenase TET1 (Homo sapiens, UniProt Q8NFU7) (Q8NFU7 whole entry, the tested form may be a part): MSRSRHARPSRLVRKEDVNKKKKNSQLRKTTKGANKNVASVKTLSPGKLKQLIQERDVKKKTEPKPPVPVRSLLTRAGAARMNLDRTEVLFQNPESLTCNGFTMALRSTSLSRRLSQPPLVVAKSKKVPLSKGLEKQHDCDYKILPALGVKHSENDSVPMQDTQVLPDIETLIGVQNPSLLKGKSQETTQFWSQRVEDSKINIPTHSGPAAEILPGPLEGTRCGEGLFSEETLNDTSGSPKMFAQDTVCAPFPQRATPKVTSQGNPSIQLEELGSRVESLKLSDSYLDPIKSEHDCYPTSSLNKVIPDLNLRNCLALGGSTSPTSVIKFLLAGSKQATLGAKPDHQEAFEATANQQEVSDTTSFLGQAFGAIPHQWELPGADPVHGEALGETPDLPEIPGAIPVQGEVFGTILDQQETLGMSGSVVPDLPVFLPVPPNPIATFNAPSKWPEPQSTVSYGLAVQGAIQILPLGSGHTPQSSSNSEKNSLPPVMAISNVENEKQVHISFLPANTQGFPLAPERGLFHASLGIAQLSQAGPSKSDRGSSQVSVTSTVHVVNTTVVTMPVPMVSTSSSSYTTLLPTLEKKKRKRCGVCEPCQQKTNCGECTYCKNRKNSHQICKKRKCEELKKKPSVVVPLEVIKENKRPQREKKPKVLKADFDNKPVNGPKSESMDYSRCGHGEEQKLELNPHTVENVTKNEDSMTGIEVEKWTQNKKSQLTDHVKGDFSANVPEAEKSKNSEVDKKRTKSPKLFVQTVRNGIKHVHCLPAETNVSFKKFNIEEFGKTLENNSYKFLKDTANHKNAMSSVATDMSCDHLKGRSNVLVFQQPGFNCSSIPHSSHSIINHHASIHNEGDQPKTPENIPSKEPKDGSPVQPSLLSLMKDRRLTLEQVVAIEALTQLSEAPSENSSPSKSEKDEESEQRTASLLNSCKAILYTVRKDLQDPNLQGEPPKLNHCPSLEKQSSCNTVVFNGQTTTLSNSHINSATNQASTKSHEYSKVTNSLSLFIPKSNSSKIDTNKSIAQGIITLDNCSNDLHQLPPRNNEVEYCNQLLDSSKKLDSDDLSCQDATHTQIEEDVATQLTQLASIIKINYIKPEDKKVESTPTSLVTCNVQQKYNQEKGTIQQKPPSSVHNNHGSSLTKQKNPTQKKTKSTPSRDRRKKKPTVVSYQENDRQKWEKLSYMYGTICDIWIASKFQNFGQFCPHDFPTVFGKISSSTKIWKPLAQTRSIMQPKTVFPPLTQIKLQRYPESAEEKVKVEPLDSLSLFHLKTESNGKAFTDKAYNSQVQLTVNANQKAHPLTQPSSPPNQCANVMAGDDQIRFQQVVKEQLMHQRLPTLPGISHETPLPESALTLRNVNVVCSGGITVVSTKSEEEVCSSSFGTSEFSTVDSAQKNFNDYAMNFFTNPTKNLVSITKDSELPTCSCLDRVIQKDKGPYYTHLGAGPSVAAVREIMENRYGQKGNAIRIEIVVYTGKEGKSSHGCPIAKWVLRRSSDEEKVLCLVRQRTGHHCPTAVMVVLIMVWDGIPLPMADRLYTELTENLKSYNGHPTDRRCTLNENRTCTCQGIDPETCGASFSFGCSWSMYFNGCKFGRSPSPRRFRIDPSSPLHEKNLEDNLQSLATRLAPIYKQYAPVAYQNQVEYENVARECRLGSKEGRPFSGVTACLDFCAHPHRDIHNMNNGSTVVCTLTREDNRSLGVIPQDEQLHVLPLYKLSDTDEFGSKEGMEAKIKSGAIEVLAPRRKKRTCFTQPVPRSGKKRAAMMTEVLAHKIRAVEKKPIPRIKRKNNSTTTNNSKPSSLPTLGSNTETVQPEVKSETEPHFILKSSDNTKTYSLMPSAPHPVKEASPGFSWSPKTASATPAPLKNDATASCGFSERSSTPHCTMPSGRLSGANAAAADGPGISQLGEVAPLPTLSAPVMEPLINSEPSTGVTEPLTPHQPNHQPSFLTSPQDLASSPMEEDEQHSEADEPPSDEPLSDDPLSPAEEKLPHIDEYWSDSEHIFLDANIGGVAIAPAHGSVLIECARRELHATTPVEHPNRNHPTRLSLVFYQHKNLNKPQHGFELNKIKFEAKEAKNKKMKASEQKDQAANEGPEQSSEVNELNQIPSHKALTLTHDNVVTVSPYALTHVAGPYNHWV

In the case of `CC[C@H](C)[C@@H]1NC(=O)[C@H](Cc2ccc(O)cc2)NC(=O)[C@H](Cc2ccc(O)cc2)NC(=O)[C@H](C(C)C)NC(=O)[C@@H](Cc2ccc(O)cc2)NC(=O)CSC[C@@H](C(N)=O)NC(=O)[C@H]([C@@H](C)O)NC(=O)[C@H](CCC(=O)O)NC(=O)[C@H](Cc2ccccc2)NC(=O)[C@H](C(C)C)NC(=O)[C@H](C)NC(=O)[C@H](CCCNC(=N)N)NC(=O)[C@H](CS)NC(=O)[C@H](Cc2c[nH]c3ccccc23)NC(=O)[C@H](Cc2c[nH]c3ccccc23)NC(=O)[C@@H]2CCCN2C1=O`, the results for the IC50 in assay [1], in assay [4] and in assay [5] were 44700 nM, 31600 nM and 38900 nM, respectively. Also, the pIC50 in assay [2] is recorded as < 4; in assay [3], 5.44. Also, in assay [6], the deltapIC50 was > 1.44.
For the compound `CC[C@H](C)[C@@H]1NC(=O)[C@H](Cc2c[nH]c3ccccc23)NC(=O)[C@H](Cc2c[nH]c3ccccc23)NC(=O)[C@H]([C@@H](C)O)NC(=O)[C@H](Cc2ccc(O)cc2)NC(=O)[C@H](CC(N)=O)NC(=O)[C@H](Cc2ccc(O)cc2)NC(=O)[C@H](Cc2ccc(O)cc2)NC(=O)[C@H](CC(C)C)NC(=O)[C@H](CCCCN)NC(=O)[C@@H](Cc2c[nH]c3ccccc23)NC(=O)CSC[C@@H](C(N)=O)NC1=O`, the IC50 in assay [1] was 603 nM; in assay [4], 692 nM; in assay [5], 1050 nM. Moreover, the pIC50 in assay [2] is 6.03; in assay [3], 5.4. The deltapIC50 in assay [6] was -0.63.
In the case of `C[C@@H]1NC(=O)[C@H](Cc2c[nH]c3ccccc23)NC(=O)[C@H](Cc2ccc(O)cc2)NC(=O)[C@H](Cc2ccc(O)cc2)NC(=O)[C@H](CCCCN)NC(=O)[C@H](CC(=O)O)NC(=O)[C@H]([C@@H](C)O)NC(=O)[C@@H](Cc2c[nH]c3ccccc23)NC(=O)CSC[C@@H](C(N)=O)NC(=O)[C@H](CO)NC(=O)[C@H](Cc2c[nH]c3ccccc23)NC(=O)[C@H](Cc2c[nH]c3ccccc23)NC(=O)[C@H]([C@@H](C)O)NC(=O)[C@H](Cc2ccc(O)cc2)NC1=O`, the IC50 was 794 nM in assay [1], 3550 nM in assay [4] and 4370 nM in assay [5]. Also, the pIC50 in assay [2] came to 5.41; in assay [3], 4.62. In addition, in assay [6], the deltapIC50 was -0.79.
For `CC[C@H](C)[C@@H]1NC(=O)[C@H](CO)NC(=O)[C@H](CCCNC(=N)N)NC(=O)[C@H](CC(C)C)NC(=O)[C@H](Cc2c[nH]cn2)NC(=O)[C@H](CC(C)C)NC(=O)[C@@H]2CCCN2C(=O)[C@H]([C@@H](C)CC)NC(=O)[C@@H](Cc2c[nH]c3ccccc23)NC(=O)CSC[C@@H](C(N)=O)NC(=O)[C@H](CO)NC(=O)[C@H](CCCNC(=N)N)NC(=O)CNC(=O)[C@H](CC(N)=O)NC(=O)[C@H](Cc2ccc(O)cc2)NC(=O)[C@H](C)NC(=O)[C@H](CC(C)C)NC1=O`, the IC50 is 692 nM in assay [1], 18200 nM in assay [4] and 27500 nM in assay [5]. The figures for the pIC50 in assay [2] and in assay [3] were 4.65 and 4.85, respectively. The deltapIC50 in assay [6] amounted to 0.2.
With `CC[C@H](C)[C@@H]1NC(=O)[C@H](CCC(N)=O)NC(=O)[C@H](Cc2c[nH]cn2)NC(=O)[C@H](Cc2ccc(O)cc2)NC(=O)[C@H]([C@@H](C)O)NC(=O)[C@H](CCCCN)NC(=O)[C@H](C(C)C)NC(=O)[C@H](CCCNC(=N)N)NC(=O)[C@H](Cc2ccc(O)cc2)NC(=O)[C@@H](Cc2ccc(O)cc2)NC(=O)CSC[C@@H](C(N)=O)NC(=O)[C@H](CO)NC(=O)[C@H](C(C)C)NC(=O)[C@H](Cc2ccc(O)cc2)NC(=O)[C@H](C(C)C)NC(=O)[C@H](Cc2ccc(O)cc2)NC(=O)[C@H]([C@@H](C)O)NC1=O`, the IC50 in assay [1] is 776 nM; in assay [4] it was 501 nM; in assay [5], 1350 nM. Moreover, the values for the pIC50 in assay [2] and in assay [3] were 5.89 and 5.55, respectively. The deltapIC50 in assay [6] was -0.34.
Turning to `CC[C@H](C)[C@@H]1NC(=O)[C@H](CCC(N)=O)NC(=O)[C@H](Cc2ccc(O)cc2)NC(=O)[C@H](Cc2ccc(O)cc2)NC(=O)[C@H]([C@@H](C)O)NC(=O)[C@H](CCCCN)NC(=O)[C@H](C(C)C)NC(=O)[C@H](CCCNC(=N)N)NC(=O)[C@H](Cc2ccc(O)cc2)NC(=O)[C@@H](Cc2ccc(O)cc2)NC(=O)CSC[C@@H](C(N)=O)NC(=O)[C@H](CO)NC(=O)[C@H](CC(C)C)NC(=O)[C@H](Cc2ccc(O)cc2)NC(=O)[C@H](C(C)C)NC(=O)[C@H](Cc2ccc(O)cc2)NC(=O)[C@H]([C@@H](C)O)NC1=O`, the figures for the IC50 in assay [1], in assay [4] and in assay [5] were 794 nM, 2690 nM and 4070 nM, respectively. Moreover, the values for the pIC50 in assay [2] and in assay [3] were 5.52 and 5.51, respectively. Moreover, in assay [6], the deltapIC50 was -0.01.
As to `CC[C@H](C)[C@@H]1NC(=O)[C@H]([C@@H](C)CC)NC(=O)[C@@H](Cc2c[nH]c3ccccc23)NC(=O)CSC[C@@H](C(N)=O)NC(=O)[C@H](CCCNC(=N)N)NC(=O)[C@H](Cc2c[nH]c3ccccc23)NC(=O)[C@H](Cc2c[nH]c3ccccc23)NC(=O)[C@H]([C@@H](C)O)NC(=O)[C@H](Cc2ccc(O)cc2)NC(=O)[C@H](CC(N)=O)NC(=O)[C@H](Cc2c[nH]cn2)NC(=O)[C@H](Cc2ccc(O)cc2)NC1=O`, the IC50 in assay [1] was 363 nM; in assay [4], 631 nM; in assay [5], 933 nM. The pIC50 in assay [2] was 6.08; in assay [3], 5.54. In addition, the deltapIC50 in assay [6] was -0.54.
Take `C[C@@H]1NC(=O)[C@H](Cc2ccccc2)NC(=O)[C@H](Cc2ccc(O)cc2)NC(=O)[C@H](Cc2ccc(O)cc2)NC(=O)[C@H](CCCNC(=N)N)NC(=O)[C@@H](Cc2ccc(O)cc2)NC(=O)CSC[C@@H](C(N)=O)NC(=O)[C@H](C)NC(=O)[C@H](Cc2c[nH]c3ccccc23)NC(=O)[C@H](Cc2c[nH]c3ccccc23)NC(=O)[C@H]([C@@H](C)O)NC(=O)[C@H](Cc2ccc(O)cc2)NC1=O`: the IC50 is 468 nM in assay [1], 2750 nM in assay [4] and 3630 nM in assay [5]. Also, the pIC50 is 5.52 in assay [2] and ~ 5 in assay [3]. In addition, the deltapIC50 in assay [6] was -0.5.
Take `CC[C@H](C)[C@H](NC(=O)[C@H](CC(C)C)NC(=O)[C@@H](Cc1ccc(O)cc1)NC(C)=O)C(=O)N[C@@H](Cc1ccc(O)cc1)C(=O)N[C@@H](C)C(=O)N[C@@H](Cc1ccc(O)cc1)C(=O)N[C@@H](Cc1ccc(O)cc1)C(=O)N[C@H](C(=O)N[C@@H](Cc1c[nH]c2ccccc12)C(=O)N[C@@H](Cc1c[nH]c2ccccc12)C(=O)N[C@@H](CCC(=O)O)C(=O)N[C@@H](Cc1cnc[nH]1)C(=O)N[C@@H](CO)C(=O)N[C@@H](CS)C(N)=O)[C@@H](C)O`: the figures for the IC50 in assay [1] and in assay [4] were 70800 nM and 30900 nM, respectively. In addition, the pIC50 in assay [2] is < 4.
For `CC(C)[C@@H]1NC(=O)[C@@H]2CCCN2C(=O)[C@H](C)NC(=O)[C@@H](Cc2ccc(O)cc2)NC(=O)CSC[C@@H](C(N)=O)NC(=O)[C@H](Cc2c[nH]c3ccccc23)NC(=O)[C@H](Cc2c[nH]c3ccccc23)NC(=O)[C@H]([C@@H](C)O)NC(=O)[C@H](Cc2ccc(O)cc2)NC(=O)[C@H](CC(N)=O)NC(=O)[C@H](Cc2c[nH]c3ccccc23)NC(=O)[C@H](Cc2ccc(O)cc2)NC1=O`, the IC50 in assay [1] was 1860 nM; in assay [4], 46800 nM; in assay [5] it was 55000 nM. Besides, the pIC50 in assay [2] was 4.17; in assay [3], 5.66. In assay [6], this compound registered a deltapIC50 of 1.49.
As for `CC[C@H](C)[C@@H]1NC(=O)[C@@H](Cc2ccc(O)cc2)NC(=O)CSC[C@@H](C(N)=O)NC(=O)[C@H](CCCNC(=N)N)NC(=O)[C@H](Cc2c[nH]c3ccccc23)NC(=O)[C@H](Cc2c[nH]c3ccccc23)NC(=O)[C@H]([C@@H](C)O)NC(=O)[C@H](Cc2ccc(O)cc2)NC(=O)[C@H](Cc2ccc(O)cc2)NC(=O)[C@H](CCCNC(=N)N)NC(=O)[C@H](Cc2ccc(O)cc2)NC(=O)[C@H](C(C)C)NC1=O`, the IC50 in assay [1] is 269 nM; in assay [4], 1380 nM; in assay [5], 1780 nM. Moreover, the pIC50 in assay [2] was 5.66; in assay [3] it was 5.47. Further, the deltapIC50 in assay [6] is -0.19.

One may read the pIC50 as the negative decadic logarithm of the IC50, by convention in mol/L.
